Test results published in ChEMBL document CHEMBL3407418, “Fragment-based drug discovery of 2-thiazolidinones as BRD4 inhibitors: 2. Structure-based optimization” (J Med Chem, 2015).
Activity calls are given as the source filed them. No cut-off for these calls is given here.

Legend:
Cytochrome P450 2D6 = Cytochrome P450 2D6 (Homo sapiens, UniProt P10635); test: Inhibition of CYP2D6 in human liver microsomes at 10 uM using dextromethorphan substrate preincubated for 5 mins before NADPH addition and measured after 20 mins post NADPH addition; format: ADME; conditions: microsomes, 20 min, 10 µM
Chain of Cytochrome P450 2D6 (P10635 whole entry): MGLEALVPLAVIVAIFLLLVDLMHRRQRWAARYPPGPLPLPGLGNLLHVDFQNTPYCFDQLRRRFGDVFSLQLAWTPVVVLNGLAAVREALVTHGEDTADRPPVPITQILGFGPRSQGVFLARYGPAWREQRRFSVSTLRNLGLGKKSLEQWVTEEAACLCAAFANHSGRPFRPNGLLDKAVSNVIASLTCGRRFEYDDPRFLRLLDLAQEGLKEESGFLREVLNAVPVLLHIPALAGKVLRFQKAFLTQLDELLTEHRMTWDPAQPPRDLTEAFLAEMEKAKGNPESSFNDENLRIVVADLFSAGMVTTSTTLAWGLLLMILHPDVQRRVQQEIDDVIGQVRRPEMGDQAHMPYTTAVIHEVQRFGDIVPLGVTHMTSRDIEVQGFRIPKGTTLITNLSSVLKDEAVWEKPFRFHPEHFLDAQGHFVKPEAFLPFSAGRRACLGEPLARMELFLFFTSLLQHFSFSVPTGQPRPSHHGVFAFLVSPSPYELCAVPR
In short: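 Human liver microsomes 0.2 mg/mL, 1 mmol NADPH, 100 mmol phosphate pH 7.4, probe cocktail (10 μM midazolam, 100 μM testosterone, 10 μM dextromethorphan, 20 μM diclofenac, 100 μM phenacetin, 100 μM mephenytoin), test compound 10 μM or PBS; organic solvent <1%. 5 min preincubation at 37 °C, NADPH-generating system start, 20 min reaction; inhibition from metabolite formation relative to PBS.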

[1] = biological target: Bromodomain-containing protein 4 (Homo sapiens, UniProt O60885); test: Inhibition of BRD4 in human HT-29 cells assessed as reduction in c-myc mRNA expression at 0.3125 uM after 24 hrs by RT-qPCR method; format: cell-based
In short: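 HT-29 cells seeded overnight and exposed to compounds for 24 h; total RNA isolated, reverse-transcribed, and analysed by RT-qPCR with c-myc primers. Relative c-myc mRNA normalised to β-actin and expressed versus untreated control.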

Cytochrome P450 1A2 = biological target: T1, Cytochrome P450 1A2 (Homo sapiens, UniProt P05177); test: Time dependent inhibition of CYP1A2 in human liver microsomes at 10 uM using phenacetin substrate preincubated for 5 mins before NADPH addition and measured after 20 mins post NADPH addition; format: ADME
T1 sequence (P05177 whole entry): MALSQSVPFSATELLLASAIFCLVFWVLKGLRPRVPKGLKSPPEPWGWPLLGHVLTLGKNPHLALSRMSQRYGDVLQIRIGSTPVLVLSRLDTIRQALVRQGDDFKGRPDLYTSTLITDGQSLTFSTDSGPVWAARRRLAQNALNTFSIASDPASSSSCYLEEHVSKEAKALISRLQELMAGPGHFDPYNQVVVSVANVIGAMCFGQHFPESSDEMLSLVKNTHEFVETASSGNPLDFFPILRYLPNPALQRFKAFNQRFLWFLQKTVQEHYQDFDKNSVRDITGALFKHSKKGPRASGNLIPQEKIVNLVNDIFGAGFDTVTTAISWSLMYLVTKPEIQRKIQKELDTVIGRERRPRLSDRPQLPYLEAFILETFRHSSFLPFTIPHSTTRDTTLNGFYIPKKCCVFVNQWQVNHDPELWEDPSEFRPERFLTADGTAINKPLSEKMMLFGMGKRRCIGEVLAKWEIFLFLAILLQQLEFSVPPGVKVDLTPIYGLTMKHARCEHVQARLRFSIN

Compound | inhibition (INH) (Cytochrome P450 2D6) | inhibition [1] | TDI (Cytochrome P450 1A2)
COc1ccc(-c2csc(=O)[nH]2)cc1S(=O)(=O)NC1CCCC1 | Not Active |  | 
Cc1c(N)cc(-c2csc(=O)[nH]2)cc1S(=O)(=O)NC1CCCC1 |  | Active | Not Active
O=C(Nc1cc(-c2csc(=O)[nH]2)cc(S(=O)(=O)NC2CCCC2)c1)C1CC1 |  |  | Not Active
